ChEMBL document CHEMBL2040734, “Benzothiazoles: search for anticancer agents” (2012)

How the values were obtained:
Format in all cases: functional
MDA-MB-231 [1] = assay: Cytotoxicity against human MDA-MB-231 cells assessed as cell growth at 10 uM after 48 hrs by sulforhodamine B assay; conditions: MDA-MB-231, 48 h, read-out: Activity
BT-549 [2] = assay: Cytotoxicity against human BT549 cells assessed as cell growth at 0.1 uM after 48 hrs by sulforhodamine B assay; conditions: BT-549, 48 h, read-out: Activity
Summary of the method: (§1)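 NCI-60 five-dose screen. Cells were grown in RPMI 1640 with 5% FBS and 2 mM L-glutamine and preincubated 24 h. Compound (DMSO stock) was tested at 0.01, 0.1, 1, 10 and 100 µM for 48 h at 37 °C. Cells were fixed in situ with cold TCA (final 10%) and stained with 0.4% SRB. A515 was read, and percent growth was calculated against time-zero and control plates.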

NCI-H460 = assay: Cytotoxicity against human NCI-H460 cells assessed as cell growth at 1 uM after 48 hrs by sulforhodamine B assay; conditions: NCI-H460, 48 h, read-out: Activity
U-251 = assay: Cytotoxicity against human U251 cells assessed as cell growth at 1 uM after 48 hrs by sulforhodamine B assay; conditions: U-251, 48 h, read-out: Activity
NCI-H522 = assay: Cytotoxicity against human NCI-H522 cells assessed as cell growth at 100 uM after 48 hrs by sulforhodamine B assay; conditions: NCI-H522, 48 h, read-out: Activity
SK-OV-3 = assay: Growth inhibition of human SKOV3 cells after 48 hrs by sulforhodamine B assay; conditions: SK-OV-3, 48 h
Summary of the method: (§2)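 Adherent NCI-60 lines were grown in RPMI 1640 with 5% FBS and 2 mM L-glutamine, plated at 5000–40,000 cells/well and preincubated 24 h. They were then exposed to five concentrations (0.01–100 µM, from a DMSO stock) for 48 h at 37 °C, 5% CO2. Cells were fixed with cold TCA (10% final, 60 min, 4 °C) and stained with 0.4% SRB. Dye was solubilized in 10 mM Tris base and A515 read. GI50 was derived from time-zero, control and treated absorbances.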

HCT-15 = assay: Cytotoxicity against human HCT15 cells assessed as cell growth at 10 '-5 M after 48 hrs by sulforhodamine B assay; conditions: HCT-15, 48 h, read-out: Activity
Summary of the method: (§3)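 Primary one-dose screen across the NCI 60-line panel at 10 µM. Cells were grown in RPMI 1640 with 5% FBS and 2 mM L-glutamine and held 24 h before drug. Drug was diluted from a DMSO concentrate. Exposure was 48 h at 37 °C, 5% CO2. Cells were fixed with TCA and stained with SRB, with absorbance read at 515 nm. Percent growth was calculated against time-zero and untreated control.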

MDA-MB-468 = assay: Cytotoxicity against human MDA-MB-468 cells assessed as cell growth at 10 '-5 M after 48 hrs by sulforhodamine B assay; conditions: MDA-MB-468, 48 h, read-out: Activity
NCI/ADR-RES [3] = assay: Growth inhibition of human NCI/ADR-RES cells after 48 hrs by sulforhodamine B assay; summary of the method: as §2
MCF7 = assay: Cytotoxicity against human MCF7 cells assessed as cell growth at 10 '-5 M after 48 hrs by sulforhodamine B assay; conditions: MCF7, 48 h, read-out: Activity
UACC-62 = assay: Cytotoxicity against human UACC62 cells assessed as cell growth at 0.1 uM after 48 hrs by sulforhodamine B assay; conditions: UACC-62, 48 h, read-out: Activity
A549 [4] = assay: Cytotoxicity against human A549 cells assessed as cell growth at 100 uM after 48 hrs by sulforhodamine B assay; conditions: A549, 48 h, read-out: Activity; summary of the method: as §1
SF-295 = assay: Growth inhibition of human SF295 cells after 48 hrs by sulforhodamine B assay; conditions: SF-295, 48 h; for CC50: read-out: LC50 (the source's name); summary of the method: as §2
CAKI-1 [5] = assay: Cytotoxicity against human Caki1 cells assessed as cell growth at 0.01 uM after 48 hrs by sulforhodamine B assay; conditions: CAKI-1, 48 h, read-out: Activity; summary of the method: as §1
MOLT-4 [6] = assay: Cytotoxicity against human MOLT4 cells assessed as cell growth at 10 uM after 48 hrs by sulforhodamine B assay; conditions: MOLT-4, 48 h, read-out: Activity
UACC-257 = assay: Cytotoxicity against human UACC257 cells assessed as cell growth at 10 uM after 48 hrs by sulforhodamine B assay; conditions: UACC-257, 48 h, read-out: Activity
RPMI-8226 = assay: Cytotoxicity against human RPMI8226 cells assessed as cell growth at 0.1 uM after 48 hrs by sulforhodamine B assay; conditions: RPMI-8226, 48 h, read-out: Activity
CAKI-1 [7] = assay: Growth inhibition of human Caki1 cells after 48 hrs by sulforhodamine B assay; conditions: CAKI-1, 48 h; for CC50: read-out: LC50 (the source's name); summary of the method: as §2
SK-MEL-28 = assay: Cytotoxicity against human SK-MEL-28 cells assessed as cell growth at 10 '-5 M after 48 hrs by sulforhodamine B assay; conditions: SK-MEL-28, 48 h, read-out: Activity
OVCAR-5 = assay: Cytotoxicity against human OVCAR5 cells assessed as cell growth at 1 uM after 48 hrs by sulforhodamine B assay; conditions: OVCAR-5, 48 h, read-out: Activity
MDA-MB-231 [8] = assay: Growth inhibition of human MDA-MB-231 cells after 48 hrs by sulforhodamine B assay; conditions: MDA-MB-231, 48 h; summary of the method: as §2
[9] = Cytotoxicity against human Hs 578T cells assessed as cell growth at 10 '-5 M after 48 hrs by sulforhodamine B assay; conditions: read-out: Activity; summary of the method: as §3
DU-145 = assay: Cytotoxicity against human DU145 cells assessed as cell growth at 0.1 uM after 48 hrs by sulforhodamine B assay; conditions: DU-145, 48 h, read-out: Activity; summary of the method: as §1
SF-268 = assay: Cytotoxicity against human SF268 cells assessed as cell growth at 1 uM after 48 hrs by sulforhodamine B assay; conditions: SF-268, 48 h, read-out: Activity
BT-549 [10] = assay: Growth inhibition of human BT549 cells after 48 hrs by sulforhodamine B assay; conditions: BT-549, 48 h
Summary of the method: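 Cells were in RPMI 1640 with 5% FBS and pre-incubated 24 h. Read-out was TCA fixation, SRB staining and absorbance at 515 nm. GI50 was the concentration where [(Ti−Tz)/(C−Tz)]×100 = 50, taken from log concentration vs % growth curves. It is given as ">" the top concentration when not reached.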

MOLT-4 [11] = assay: Cytotoxicity against human MOLT4 cells assessed as cell growth at 1 uM after 48 hrs by sulforhodamine B assay; conditions: MOLT-4, 48 h, read-out: Activity
A549 [12] = assay: Cytotoxicity against human A549 cells assessed as cell growth at 0.1 uM after 48 hrs by sulforhodamine B assay; conditions: A549, 48 h, read-out: Activity; summary of the method: as §1
NCI/ADR-RES [13] = assay: Cytotoxicity against human NCI/ADR-RES cells assessed as cell growth at 0.1 uM after 48 hrs by sulforhodamine B assay; conditions: read-out: Activity

Compound | growth at 10 µM (MDA-MB-231 [1]) [%] | growth at 0.1 µM (BT-549 [2]) [%] | growth at 1 µM (NCI-H460) [%] | growth at 1 µM (U-251) [%] | growth at 100 µM (NCI-H522) [%] | LC50 (SK-OV-3) [nM] | TGI (SK-OV-3) [nM] | growth at 10 µM (HCT-15) [%] | growth at 10 µM (MDA-MB-468) [%] | GI50 (NCI/ADR-RES [3]) [nM] | LC50 (lethal concentration, 50% net cell kill) (NCI/ADR-RES [3]) [nM] | TGI (NCI/ADR-RES [3]) [nM] | growth at 10 µM (MCF7) [%] | growth at 0.1 µM (UACC-62) [%] | growth at 100 µM (A549 [4]) [%] | GI50 (SF-295) [nM] | TGI (SF-295) [nM] | CC50 (SF-295) [nM] | growth at 0.01 µM (CAKI-1 [5]) [%] | growth at 10 µM (MOLT-4 [6]) [%] | other results
Cc1ccc2nc(Nc3c(C)cccc3C)sc2c1 | 22 | 99 | 81 | 80 | 34 | > 100000 | > 100000 | 19.9 | 2.04 | 639 | > 100000 | > 100000 | 19.8 | 85 | 69 | 725 | > 100000 | > 100000 | 93 | 56 | growth at 10 µM (UACC-257): 70%; growth at 0.1 µM (RPMI-8226): 100%; GI50 (CAKI-1 [7]): 564 nM; TGI (CAKI-1 [7]): > 100000 nM; CC50 (CAKI-1 [7]): > 100000 nM; growth at 10 µM (SK-MEL-28): 45.5%; growth at 1 µM (OVCAR-5): 79%; GI50 (MDA-MB-231 [8]): 528 nM; LC50 (concentration killing 50% of cells) (MDA-MB-231 [8]): > 100000 nM; TGI (MDA-MB-231 [8]): 59800 nM; growth at 10 µM [9]: 54.1%; growth at 0.1 µM (DU-145): 102%; growth at 1 µM (SF-268): 79%; TGI (BT-549 [10]): > 100000 nM; CC50 (BT-549 [10]; read-out: LC50 (the source's name)): > 100000 nM; growth at 1 µM (MOLT-4 [11]): 76%; growth at 0.1 µM (A549 [12]): 108%; growth at 0.1 µM (NCI/ADR-RES [13]): 93%
Clc1cccc(Cl)c1Nc1nc2cccc(Cl)c2s1 | -93 | 101 | 67 | 68 | -49 | 5950 | 3080 | -42.5 | -25.6 | 531 | 6230 | 2150 | -14.7 | 86 | -55 | 459 | 1900 | 4960 | 92 | -38 | GI50 (SK-OV-3): 1600 nM; growth at 10 µM (UACC-257): -71%; growth at 0.1 µM (RPMI-8226): 97%; GI50 (CAKI-1 [7]): 259 nM; TGI (CAKI-1 [7]): 1460 nM; CC50 (CAKI-1 [7]): 4230 nM; growth at 10 µM (SK-MEL-28): -48.1%; growth at 1 µM (OVCAR-5): 79%; GI50 (MDA-MB-231 [8]): 304 nM; LC50 (concentration killing 50% of cells) (MDA-MB-231 [8]): 4060 nM; TGI (MDA-MB-231 [8]): 1420 nM; growth at 10 µM [9]: -11.4%; growth at 0.1 µM (DU-145): 102%; growth at 1 µM (SF-268): 62%; GI50 (BT-549 [10]): 1500 nM; TGI (BT-549 [10]): 3010 nM; growth at 1 µM (MOLT-4 [11]): 52%; growth at 0.1 µM (A549 [12]): 99%; growth at 0.1 µM (NCI/ADR-RES [13]): 87%
